Measured values gathered from unrelated publications.
Target: Mitogen-activated protein kinase 15 (MAPK15, Homo sapiens, UniProt Q8TD08)
One construct used (Q8TD08 1-544): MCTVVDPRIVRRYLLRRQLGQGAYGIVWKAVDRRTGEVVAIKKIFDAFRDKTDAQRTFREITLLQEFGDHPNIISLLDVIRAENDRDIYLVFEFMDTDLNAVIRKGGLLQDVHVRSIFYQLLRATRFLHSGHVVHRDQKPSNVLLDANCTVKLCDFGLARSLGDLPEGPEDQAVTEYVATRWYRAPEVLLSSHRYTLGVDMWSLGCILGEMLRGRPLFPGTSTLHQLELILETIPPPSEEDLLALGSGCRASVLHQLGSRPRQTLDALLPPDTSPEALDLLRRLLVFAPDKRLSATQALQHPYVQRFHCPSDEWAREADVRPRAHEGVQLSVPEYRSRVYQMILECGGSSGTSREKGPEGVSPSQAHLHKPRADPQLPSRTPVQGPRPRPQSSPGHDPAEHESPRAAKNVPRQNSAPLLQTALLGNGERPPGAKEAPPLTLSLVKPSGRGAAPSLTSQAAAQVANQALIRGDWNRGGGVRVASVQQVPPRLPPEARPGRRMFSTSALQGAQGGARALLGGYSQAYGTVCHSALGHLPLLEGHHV

SMILES | assay | setting | remaining binding [%]
CO[C@@H](C)c1c(Nc2ccc([C@H](N(C)C(=O)C3CCS(=O)(=O)CC3)C(F)(F)F)cc2)cnc2cc(Cl)nn12 | cell-free assay, competition with immobilised ligand | 1 µM | 87
C[C@@H]1CCN(c2nccc(-c3cnn4ncccc34)n2)C1 | binding | 1 µM | 49
CCN1CCN(Cc2ccc(C(=O)Nc3ccc(C)c(Oc4ccc5c(c4)CC(=O)N5)c3)cc2C(F)(F)F)CC1 | binding, competition with immobilised ligand | 1 µM | 100
CCS(=O)(=O)c1cc2cc(C[C@](O)(CC(C)(C)c3ccc(F)cc3C(N)=O)C(F)(F)F)[nH]c2cn1 | cell-free assay, competition with immobilised ligand | 1 µM | 100
C[C@@H](c1ccc(-n2cnc3c(N)ncnc32)cc1)N1CCc2nn(C)c(Cc3ccccc3)c2C1=O | binding, competition with immobilised ligand | 0.1 µM | 88
N[C@H]1CCN(c2nccc(-c3cnn4ncccc34)n2)C1 | binding | 1 µM | 93
FC(F)(F)Oc1cccc(-c2cnc3ccc(-c4ccncc4)nn23)c1 | cell-free assay, competition with immobilised ligand | 5 µM | 48
CN([C@@H]1CCc2c(CC(=O)O)c3ccccc3n2C1)S(=O)(=O)c1ccc(F)cc1 | cell-free assay, competition with immobilised ligand | 1 µM | 100
COc1ccnn2ncc(-c3ccnc(N(C)C)n3)c12 | binding | 1 µM | 91
O=C(c1ccc(Nc2ncc(Cl)c(-c3ccc(Cl)s3)n2)cc1)N1CCC(N2CCCC2)CC1 | binding, competition with immobilised ligand | 1 µM | 3.8
CNC(=O)[C@@H]1CC[C@@H](n2c(-c3ccc4cnccc4c3)nc3ccc(C(=O)NCc4cccc(C(N)=O)c4)cc32)C1 | binding, competition with immobilised ligand | 1 µM | 95
Cc1noc([C@H]2C[C@@H](c3ccc(C(F)(F)F)cc3)CN(C(=O)N3CCS(=O)(=O)C3)C2)n1 | cell-free assay, competition with immobilised ligand | 1 µM | 100
CN(C)c1nccc(-c2cnn3ncccc23)n1 | binding | 1 µM | 51
O=C(NCCCN1CCOCC1)c1ccc(Nc2nccc(-c3cc4ccccc4s3)n2)cc1 | binding, competition with immobilised ligand | 1 µM | 10
C[C@H](NC(=O)c1cnc2n1[C@](C)(Cc1ccc(C#N)cc1)C(=O)N2c1cc(Cl)c(F)c(Cl)c1)C(=O)NC1(c2ccccn2)CC1 | cell-free assay, competition with immobilised ligand | 1 µM | 100
Cc1cnc(Nc2ccc(C(=O)N3CCC(N4CCCC4)CC3)cc2)nc1-c1cc2ccccc2s1 | binding, competition with immobilised ligand | 1 µM | 33
Cc1cnn2ncc(-c3ccnc(N(C)C)n3)c2c1 | binding | 1 µM | 83
c1cncc(-c2cccc(Nc3nccc(NC4CCCCC4)n3)c2)c1 | binding, competition with immobilised ligand | 10 µM | 62
C=CC(=O)N1CCC(C(=O)NCC(=O)N2CCN(c3nc(-c4cnc(N)nc4C(F)F)nc(N4CCOCC4)n3)CC2)CC1 | binding, competition with immobilised ligand | 1 µM | 97
O=C(Nc1c[nH]nc1C(=O)NC1CCNCC1)c1cc(F)cc(F)c1 | binding, competition with immobilised ligand | 1 µM | 75
CC1CCCN1c1nccc(-c2cnn3ncccc23)n1 (stereo not shown) | binding | 1 µM | 100
O=C(O)c1cc(-c2ccc(C3CCNCC3)cc2)c2ccc(-c3ccc(C(F)(F)F)cc3)cc2c1 | cell-free assay, competition with immobilised ligand | 1 µM | 100
